Cneo AK release = Cryptococcus neoformans cell lysis inducers, primary screen, AK release luminescence, single concentration; 0.2% of 360,000 active; lysis activity, % at 15 µM; C. neoformans lysis, adenylate kinase release luminescence, 4 h; normalised: neutral wells 0, clomiphene wells 100;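 active = mean lysis activity across replicates of at least 80%, whatever share of replicates individually reach that level; inactive = mean lysis activity below 80%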
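Material: C. neoformans cells | Amount: Yeast cell density of 5 × 10^6 cells/mL | Medium: Fresh YPD growth medium | Dosing: Single dose | Times: Static 4 h at 37 °C with compound, 1 h detection | Detection: AK luminescence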
ERAP1 inh = human ERAP1 aminopeptidase inhibitors, primary screen, biochemical, single point, plate reader; recombinant ERAP1, Leu-AMC fluorescence, 60 min; inhibition, % at 10.7 µM; 0.15% of 340,000 active;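 active = mean replicate inhibition of at least 30%, or all replicates individually reaching that 30% level; inactive = mean below 30% and not every replicate reaching it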;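 also: 0% = neutral control wells and 100% = L-leucinethiol positive control wells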
Wnt act = Wnt/beta-catenin pathway activators, primary screen, cell-based, plate reader, single point. Wnt/beta-catenin reporter cell assay, activator. activation, % at 9.35 µM. 1.2% of 300,000 active. AID 743398, 2014; in the data active = activation above about 30%, passing the limit was not always enough; inconclusive = no clear call, values can overlap the other calls;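 also: 0% = neutral control wells and 100% = positive control wells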
MITF act = activators of MITF-driven TRPM1 promoter reporter, primary screen, cell-based, SK-MEL-5, luciferase, single point; SK-MEL-5 TRPM1-promoter luciferase, 24 h; % of positive control, neutral wells = 0; 0.75% of 300,000 active; activation, % at 12.5 µM;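 active = mean activation of at least 80% with every replicate also reaching 80%; inconclusive = mean reaches 80% but some replicate falls short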;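 also: 0% = neutral control wells and 100% = parthenolide positive control wells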
esBAF inh = Bmi1 luciferase reporter increase in mESCs, primary screen, esBAF inhibitor project, mouse ES cells, Bmi1 luciferase knock-in, single point; 24 h; 100% = twice the neutral-well signal; reporter increase, % at 12.5 µM; 2% of 350,000 active; AID 602393, 2012; in the data active = activation above about 40%; inconclusive = no clear call, values can overlap the other calls;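 also: 0% = median of the plate's neutral control wells and 100% = double that signal; a rise in the Bmi1 reporter signal indicates esBAF inhibition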
HIV Env fusion = inhibitors of HIV-1 Env-driven cell-cell fusion, primary screen, HeLa-JRFL effector, CEM21 target cells, luciferase; inhibition, % at 12.3 µM; 1.1% of 360,000 active;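 active = mean replicate inhibition score of at least 50 and every replicate individually at or above 50; inconclusive = only one of the two criteria met; inactive = mean below 50 and not all replicates reaching 50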;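 also: 0% = plate neutral controls and 100% = maraviroc near 300 nM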
esBAF Ring1 qPCR = Ring1 mRNA increase in mouse ESCs, confirmation, esBAF inhibitor project, cell-based, mouse ESC, RT-qPCR, cherry-pick; shares compounds with esBAF inh; mouse ESC E14, Ring1 mRNA RT-qPCR fold change; fold change at 33 µM; 550 tested, under 10 active;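 active = Ring1 gene expression raised more than 2-fold over untreated cells in both replicates at either tested dose; inconclusive = only one replicate above 2-fold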;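 also: Ring1 transcript normalised to actin housekeeping signal by TaqMan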
esBAF Fgf4 qPCR = Fgf4 mRNA decrease in mouse ESCs, confirmation, esBAF inhibitor project, cell-based, mouse ESC, RT-qPCR, cherry-pick. shares compounds with esBAF inh. mouse ESC E14, Fgf4 mRNA qPCR fold change; active compounds read low. Fgf4 expression fold change at 33 µM. 4% of 550 active. AID 743177, 2013;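 active = Fgf4 expression under 0.8 fold of control in both repeat measurements at one or both tested doses; inconclusive = under 0.8 fold in just a single repeat measurement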;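 also: Fgf4 transcript normalised to actin in duplex TaqMan qPCR; cells exposed to compound for 24 h before lysis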
esBAF Bmi1 qPCR = esBAF inhibition via Bmi1 de-repression, confirmation, cell-based, RT-qPCR, mouse ESC, single point, cherry-pick; shares compounds with esBAF inh; mouse ESE14 ES cells, Bmi1 mRNA qPCR fold; active compounds read high; fold change at 33 µM; 550 tested, under 10 active;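 active = Bmi1 expression fold change above 6 at either tested concentration, seen in replicate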;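 also: higher fold means more Bmi1 de-repression and stronger esBAF inhibition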
A549 tox SP = A549 cell cytotoxicity, cytotoxicity control, plate reader, single point, cherry-pick | shares compounds with esBAF inh | cell viability change % (negative = cytotoxic), % at 25 µM, hits read low | 550 tested, under 10 active | AID 743188, 2013; call rule not given here
HepG2 tox SP = HepG2 cell cytotoxicity, cytotoxicity control, plate reader, single point, cherry-pick; activity change, negative = inhibition, % at 25 µM; 4% of 550 active; shares compounds with esBAF inh; active compounds read low; in the data active = activity change below about -50%
HEK293 cytotox SP = HEK293 cell cytotoxicity, cytotoxicity control, plate reader, single point, cherry-pick | activity change, negative = inhibition, % at 25 µM, hits read low | shares compounds with esBAF inh | 3% of 550 active; in the data active = activity change below about -38%, passing the limit was not always enough
* hit, by the source's call; [ ] = another dose, or the depositor's remark. Most compounds without a hit are left out; they make up all but 3.5% or so of the library.

For COC(=O)c1cccc(CN2C(=O)C(C)Sc3ccc(C)cc32)c1 (stereo unspecified) the results were Cneo AK release 1, ERAP1 inh -1, Wnt act 0, esBAF inh 17 and HIV Env fusion -9.
COc1ccc(NC(=O)c2ccc3ccccc3c2OC)cc1 was read as Cneo AK release -11, ERAP1 inh 1, Wnt act -1, esBAF inh 75*, HIV Env fusion -93, esBAF Ring1 qPCR 1.1, esBAF Fgf4 qPCR 0.93, esBAF Bmi1 qPCR 2.3, A549 tox SP 0, HepG2 tox SP -33 and HEK293 cytotox SP -6.
Screening CCS(=O)(=O)N[C@H]1CC[C@@H](CC(=O)Nc2ccc(-c3ccccc3)cc2)O[C@@H]1CO returned Cneo AK release -2, ERAP1 inh -1, esBAF inh 4 and HIV Env fusion 33[16.7 µM].
COc1ccc(C(=O)c2ccc(Cl)cc2Cl)cc1 was read as Cneo AK release 2 and MITF act -1.
For OC(c1ccccc1)c1nc(-c2ccc3c(c2)OCO3)cs1 (stereo unspecified) the results were Cneo AK release -5, ERAP1 inh 1, Wnt act -3, esBAF inh 61*, HIV Env fusion -27, esBAF Ring1 qPCR 0.99, esBAF Fgf4 qPCR 0.84, esBAF Bmi1 qPCR 1.3, A549 tox SP -8, HepG2 tox SP -8 and HEK293 cytotox SP -7.
Screening Nc1nc(SCc2ccccc2)sc1C(=O)N1CCCCC1 returned Cneo AK release -12, ERAP1 inh -2, Wnt act 43*, esBAF inh 60*, HIV Env fusion -12, esBAF Ring1 qPCR 1.2, esBAF Fgf4 qPCR 0.92, esBAF Bmi1 qPCR 1.5, A549 tox SP -10, HepG2 tox SP -7 and HEK293 cytotox SP -10.
For Clc1ccc(SCc2cc(-c3ccccc3)on2)cc1 the results were Cneo AK release 6, Wnt act -2, MITF act 5 and esBAF inh -4.
COc1ccc(CNC(=O)N(C)C[C@@H]2OCc3ccccc3-c3c(n(C)c4ccccc34)C(=O)N([C@@H](C)CO)C[C@H]2C)cc1 was read as Cneo AK release -4, ERAP1 inh -7, esBAF inh 11 and HIV Env fusion 38[16.7 µM].
For C[C@@H]1CCCCO[C@H](CN(C)C(=O)CCCN(C)C)[C@H](C)CN([C@@H](C)CO)C(=O)c2cc(NC(=O)Nc3ccccc3)ccc2O1 the results were Cneo AK release -1, ERAP1 inh 0, esBAF inh 0 and HIV Env fusion -8[16.7 µM].
COc1cc(C(=O)Oc2ccccc2/C=N/NC(=O)c2ccc(Cl)cc2Cl)cc(OC)c1OC was read as Cneo AK release 2, MITF act 21, esBAF inh 47*, esBAF Ring1 qPCR 1.1, esBAF Fgf4 qPCR 1, esBAF Bmi1 qPCR 8.4*, A549 tox SP -8, HepG2 tox SP 9 and HEK293 cytotox SP -5.
O=C(NC1CCCCC1)c1cc(-c2cccc(Cl)c2)on1 was read as Cneo AK release -1, ERAP1 inh -5, Wnt act 17, MITF act 95*, esBAF inh 60*, HIV Env fusion -35, esBAF Ring1 qPCR 1.2, esBAF Fgf4 qPCR inconclusive, esBAF Bmi1 qPCR 1.8, A549 tox SP -10, HepG2 tox SP -8 and HEK293 cytotox SP -4.
For O=C(Cc1c(O)c2ccccc2oc1=O)c1ccc(F)cc1 the results were Cneo AK release -3, ERAP1 inh 0, Wnt act 28, esBAF inh 69*, esBAF Ring1 qPCR 0.86, esBAF Fgf4 qPCR 0.93, esBAF Bmi1 qPCR 1.5, A549 tox SP -14, HepG2 tox SP -33 and HEK293 cytotox SP -6.
O=C(Cc1ccccn1)c1ccc(Cl)cc1 was read as Cneo AK release -1, ERAP1 inh 2, Wnt act 20, MITF act 104*, esBAF inh 100*, HIV Env fusion -35, esBAF Ring1 qPCR 1.2, esBAF Fgf4 qPCR 0.87, esBAF Bmi1 qPCR 1.6, A549 tox SP -6, HepG2 tox SP 2 and HEK293 cytotox SP -7.
For C[C@@H]1CN([C@@H](C)CO)C(=O)c2cc(NC(=O)Cc3cn(C)c4ccccc34)ccc2O[C@H]1CN(C)C(=O)Nc1ccccc1 the results were Cneo AK release 2, ERAP1 inh -2, esBAF inh 3 and HIV Env fusion 9[16.7 µM].
Cc1noc(C)c1NC(=O)N(C)C[C@H]1OCCCC[C@H](C)Oc2ccc(NC(=O)NC(C)C)cc2C(=O)N([C@H](C)CO)C[C@@H]1C was read as Cneo AK release -6, ERAP1 inh 1, esBAF inh -10 and HIV Env fusion -201[16.7 µM].
For Fc1ccc(CSc2ccc(-c3cccs3)nn2)cc1 the results were Cneo AK release 1, ERAP1 inh -2, Wnt act 16, MITF act 32, esBAF inh 69*, HIV Env fusion -32, esBAF Ring1 qPCR 1.2, esBAF Fgf4 qPCR inconclusive, esBAF Bmi1 qPCR 1.5, A549 tox SP -6, HepG2 tox SP -7 and HEK293 cytotox SP -7.
Screening CC(NC(=O)c1cc(COc2ccc(-n3cncn3)cc2)on1)c1ccc(F)cc1 (stereo unspecified) returned Cneo AK release 0, ERAP1 inh -3, Wnt act 16, esBAF inh 59*, HIV Env fusion -9, esBAF Ring1 qPCR 1.1, esBAF Fgf4 qPCR inconclusive, esBAF Bmi1 qPCR 1.5, A549 tox SP -12, HepG2 tox SP 45 and HEK293 cytotox SP 13.

From PubChem
